Structures are written as SMILES.

One experiment can be described thus: Antiinflammatory activity in rat Polymorphonuclear leukocyte assessed as inhibition of LPS-induced nitric oxide production at 5 uM. Format: functional. The method in brief: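 Rat polymorphonuclear leukocytes stimulated with LPS; compounds tested at 5 μM, with dexamethasone at the same concentration as positive control. NO in culture supernatant was read by Griess reaction: equal volume of reagent (0.1% naphthylethylenediamine, 1% sulfanilamide in 5% phosphoric acid), 20 min at room temperature, A540, against sodium nitrite standards. Percent inhibition, n = 3.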
For the compound `COc1cc(C(=O)OC[C@H]2O[C@@H](Oc3cc(O)c(OC)c(OC)c3)[C@H](O)[C@@H](O)[C@@H]2O)cc(OC)c1O`, the inhibition – broadly, the share of the control response that was lost under treatment – at 5 µM is 4.7%.

With `COc1cc(C(=O)OC[C@H]2O[C@@H](Oc3cc(O)c(OC)c(OC)c3)[C@H](O)[C@@H](O)[C@@H]2O)ccc1O`, the inhibition at 5 µM worked out at 6.5%.

Regarding `C[C@@H]1C[C@H]2[C@@H]3CCC4=CC(=O)C=C[C@]4(C)[C@@]3(F)[C@@H](O)C[C@]2(C)[C@@]1(O)C(=O)CO` [DEXAMETHASONE], the inhibition at 5 µM was found to be 74.7%.

In the case of `C/C=C(/C)C(=O)O[C@H]1CC(C)(C)C[C@H]2C3=CC[C@@H]4[C@@]5(C)CC[C@H](O[C@@H]6O[C@H](C(=O)O)[C@@H](O)[C@H](O[C@@H]7OC[C@H](O)[C@H](O)[C@H]7O[C@@H]7OC[C@@H](O)[C@H](O)[C@H]7O)[C@H]6O[C@@H]6O[C@H](CO)[C@H](O)[C@H](O)[C@H]6O)C(C)(C)[C@@H]5CC[C@@]4(C)[C@]3(C)C[C@@H](O)[C@@]12CO` [GORDONOSIDE I], the inhibition at 5 µM stood at 96.6%.

Regarding `C/C=C(/C)C(=O)O[C@H]1CC(C)(C)C[C@H]2C3=CC[C@@H]4[C@@]5(C)CC[C@H](O[C@@H]6O[C@H](C(=O)O)[C@@H](O)[C@H](O[C@@H]7OC[C@H](O)[C@H](O)[C@H]7O[C@@H]7OC[C@@H](O)[C@H](O)[C@H]7O)[C@H]6O[C@@H]6O[C@H](CO)[C@H](O)[C@H](O)[C@H]6O)C(C)(C)[C@@H]5CC[C@@]4(C)[C@]3(C)[C@@H](O)[C@@H](O)[C@@]12CO` [GORDONOSIDE J], the inhibition at 5 µM was found to be 9.1%.

For `CC1(C)CC[C@]2(C(=O)O[C@@H]3O[C@H](CO)[C@@H](O)[C@H](O)[C@H]3O)[C@H](O)C[C@]3(C)C(=CC[C@@H]4[C@@]5(C)CC[C@H](O[C@@H]6O[C@H](C(=O)O)[C@@H](O)[C@H](O[C@@H]7OC[C@H](O)[C@H](O)[C@H]7O)[C@H]6O)C(C)(C)[C@@H]5CC[C@]43C)[C@@H]2C1` [GORDONOSIDE K], the inhibition at 5 µM was determined as 6.4%.

Consider `CC1(C)CC[C@]2(C(=O)O[C@@H]3O[C@H](CO)[C@@H](O)[C@H](O)[C@H]3O)[C@H](O)C[C@]3(C)C(=CC[C@@H]4[C@@]5(C)CC[C@H](O[C@@H]6O[C@H](C(=O)O)[C@@H](O)[C@H](O[C@@H]7OC[C@H](O)[C@H](O)[C@H]7O[C@@H]7OC[C@H](O)[C@H](O)[C@H]7O)[C@H]6O)C(C)(C)[C@@H]5CC[C@]43C)[C@@H]2C1` [GORDONOSIDE L], for which the inhibition at 5 µM is 14%.

On to `C[C@@H]1O[C@@H](O[C@H]2[C@H](O[C@@H]3[C@@H](O)[C@H](O[C@H]4CC[C@]5(C)[C@H]6CC=C7[C@@H]8CC(C)(C)CC[C@]8(C(=O)O[C@@H]8O[C@H](CO)[C@@H](O)[C@H](O)[C@H]8O)[C@H](O)C[C@@]7(C)[C@]6(C)CC[C@H]5C4(C)C)O[C@H](C(=O)O)[C@H]3O)OC[C@H](O)[C@@H]2O)[C@H](O)[C@H](O)[C@H]1O` [GORDONOSIDE M], for which the inhibition at 5 µM was found to be 2.9%.

In the case of `CC1(C)CC[C@]2(C(=O)O[C@@H]3O[C@H](CO)[C@@H](O)[C@H](O)[C@H]3O)[C@H](O)C[C@]3(C)C(=CC[C@@H]4[C@@]5(C)CC[C@H](O[C@@H]6O[C@H](C(=O)O)[C@@H](O)[C@H](O[C@@H]7OC[C@H](O)[C@H](O)[C@H]7O[C@@H]7OC[C@@H](O)[C@H](O)[C@H]7O)[C@H]6O[C@@H]6O[C@H](CO)[C@@H](O)[C@H](O)[C@H]6O)C(C)(C)[C@@H]5CC[C@]43C)[C@@H]2C1` [GORDONOSIDE N], the inhibition at 5 µM is 8.9%.

For `CC1(C)CC[C@]2(C(=O)O[C@@H]3O[C@H](CO)[C@@H](O)[C@H](O)[C@H]3O)[C@H](O)C[C@]3(C)C(=CC[C@@H]4[C@@]5(C)CC[C@H](O[C@@H]6O[C@H](C(=O)O)[C@@H](O)[C@H](O[C@@H]7OC[C@H](O)[C@H](O)[C@H]7O[C@@H]7OC[C@@H](O)[C@H](O)[C@H]7O)[C@H]6O[C@@H]6O[C@H](CO)[C@H](O)[C@H](O)[C@H]6O)C(C)(C)[C@@H]5CC[C@]43C)[C@@H]2C1` [GORDONOSIDE O], the inhibition at 5 µM amounted to 12.6%.

On to `C[C@@H]1O[C@@H](O[C@@H]2[C@@H](O)[C@H](O[C@H]3[C@H](O[C@H]4CC[C@]5(C)[C@H]6CC=C7[C@@H]8CC(C)(C)CC[C@]8(C(=O)O[C@@H]8O[C@H](CO)[C@@H](O)[C@H](O)[C@H]8O)[C@H](O)C[C@@]7(C)[C@]6(C)CC[C@H]5C4(C)C)O[C@H](C(=O)O)[C@@H](O)[C@@H]3O[C@@H]3OC[C@@H](O)[C@H](O)[C@H]3O)O[C@H](CO)[C@H]2O)[C@H](O)[C@H](O)[C@H]1O` [GORDONOSIDE P], for which the inhibition at 5 µM turned out to be 5.9%.

Another experiment in a line: Antiinflammatory activity in Macrophage assessed as LPS-induced nitric oxide production by Griess assay. Format: functional, cell-based. The gist of the method: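 LPS-activated macrophages. Nitrite in culture supernatant was measured by the Griess reaction: supernatant mixed with an equal volume of Griess reagent (0.1% w/v N-(1-naphthyl)ethylenediamine dihydrochloride plus 1% w/v sulfanilamide in 5% v/v phosphoric acid, combined within 1 h of use), 20 min at room temperature, then A540. Sodium nitrite standards were used. Result reported as IC50.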
On the technique in general: The Griess reaction detects nitrite, a stable product of nitric oxide.
`C/C=C(/C)C(=O)O[C@H]1CC(C)(C)C[C@H]2C3=CC[C@@H]4[C@@]5(C)CC[C@H](O[C@@H]6O[C@H](C(=O)O)[C@@H](O)[C@H](O[C@@H]7OC[C@H](O)[C@H](O)[C@H]7O[C@@H]7OC[C@@H](O)[C@H](O)[C@H]7O)[C@H]6O[C@@H]6O[C@H](CO)[C@H](O)[C@H](O)[C@H]6O)C(C)(C)[C@@H]5CC[C@@]4(C)[C@]3(C)C[C@@H](O)[C@@]12CO` [GORDONOSIDE I]: the IC50 – broadly, the concentration that gives 50% inhibition – was 140 nM.

Values taken from ChEMBL document CHEMBL1781996, “Potential anti-inflammatory constituents of the stems of Gordonia chrysandra” (J Nat Prod, 2011).
